Assay results taken from the EternaBench riboswitch data.

System: MS2 coat protein
Test: apparent Kd, MS2 coat protein; higher = weaker binding; RNA-MaP array; FMN 200 µM where present
Procedure, shortened: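 Designs were transcribed by stalled E. coli RNA polymerase on Illumina sequencing-chip clusters. They were titrated with SNAP-549-labelled MS2 coat protein from 0.7 or 1.5 nM, doubling to 3 µM, without and then with constant ligand. Buffer: 100 mM Tris-HCl pH 7.5, 80 mM KCl, 4 mM MgCl2, BSA, DTT, yeast tRNA, Tween-20. Green signal was normalised to red-channel RNA signal and control-cluster median Fmax. Apparent Kd is the median of filtered per-cluster binding-curve fits.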

[1] = designed as: ON switch for flavin mononucleotide, no ligand
[2] = ligand present: flavin mononucleotide, designed as: ON switch for flavin mononucleotide
[3] = designed as: OFF switch for flavin mononucleotide, no ligand
[4] = ligand present: flavin mononucleotide, designed as: OFF switch for flavin mononucleotide

| Sequence | apparent Kd [1] | apparent Kd [2] | apparent Kd [3] | apparent Kd [4] |
| --- | --- | --- | --- | --- |
| GGUCCAUCAUGAGGAUAUGGCACCUUAUUUGUGCCAGAAGGCAUGUCGAUAGACAUGAGGAUCACCCAUGUAAUAAAUUGGACC | 1430 nM | 104 nM |  |  |
| GGUCCCUACGCACAGGAUAUUCUUUUGGCAACAUGAGGAUCACCCAUGUGUGCCGAUCAUGGUUAGAAGAAGGGUGGUAGGGACC | 20.6 nM | 15.7 nM |  |  |
| GGUCCGUAACAGAAGGCCGUAACUGGCGGUGGCGGAGGAUAUGUGGGCGGCCCUUGACAACAUGAGGAUCACCCAUGUAUGUAA | 41.3 nM | 113 nM |  |  |
| GGUCGUCAUAUUAACAUGAGGAUCACCCAUGUGAAAACACAUGAGGAUAUGCAUCCUAAUUGGAUGCAGAAGGCAUGGACGACC | 23.7 nM | 6.49 nM |  |  |
| GGUCUACAUGAGGAUCACCCAUGUAAGGAUAUCGUCACUGGAGCUUCGGCUCCAGUGACGAGAAGGUACGUAAU |  |  | 31.7 nM | 33.7 nM |
| GGUCUGAGAGGAUAUACAUGAAAAAAAAAAGUAAGAUCCCUACAUGAGGAUCACCCAUGUAGAAGGCUCUGAUA |  |  | 33.8 nM | 33.9 nM |
| GGUGCAUAUGAGAAGGUGAUCAUGAAACAUGAUCGAGGAUAUCAUGUAAACAUGAGGAUCACCCAUGUAUGGGAAUAUUGCACC | 46.2 nM | 117 nM |  |  |
| GGUGCGUUUGUGAGGAUAUGCUGGUCCUUGGCUCAGCAGAAGGCACAUGAGGAUCACCCAUGUGGUGUCGUACC |  |  | 294 nM | 41.8 nM |
| GGUGCGUUUGUGAGGAUAUGCUGGUCCUUGGUUCGGCAGAAGGCACAUGAGGAUCACCCAUGUGGUGUCGCACC |  |  | 94.6 nM | 51.5 nM |
| GGUGGACAUGAGGAUCACCCAUGUGAGGAUAUCGGCUGGCUAGCGGCGGACGGCUGCUCGAGAAGGCGCAUUGU |  |  | 90.6 nM | 137 nM |
| GGUGGACAUGAGGAUCACCCAUGUGAGGAUAUCGGCUGGUACGUGGUGGCUGGCAUCUCGAGAAGGCACAUAGU |  |  | 80.1 nM | 202 nM |
| GGUGGGUUGCUACCGGCACAUGAGGAUCACCCAUGUUUUGGGAAGGAUAUGGUACCUAUUUGGUACCAGAAGGUCCCGUUGGUG | 330 nM | 239 nM |  |  |
| GGUGGUACAGAGAAGGCGCCGCAGCUCUUCCUCCCAUCCCAACGACAUGAGGAUCACCCAUGUAGCGAGGAUAUCUGUGCCAUC |  |  | 7.05 nM | 22.5 nM |
| GGUUACACAGGAUAUACAUGAGGAUCACCCAUGUCGAGCCGACCCGGAUGCACCUAAAGUAGAAGGGUGAGCUG |  |  | 21.8 nM | 22.7 nM |
| GGUUAUUGCAAGGAUAUGCUAUUAUUUUAUUUUGCAGAAGGUGCAACAUGAGGAUCACCCAUGUUGGAGGGUUU |  |  | 21.5 nM | 41.1 nM |
| GGUUAUUGCAAGGAUAUGCUUUUUUUUGAUAUUGCAGAAGGUGCAACAUGAGGAUCACCCAUGUUGGAUGGGUU |  |  | 119 nM | 162 nM |
| GGUUCGGGAGGAUAUGUUUUUUUUUACAUGAGGAUCACCCAUGUUUUUGUGUUUUUUUUCAUAGAAGGUUUGGGCC |  |  | 39 nM | 39.3 nM |
| GGUUGGCGAGGAUAUACAUGAGGAUCACCCAUGUGGUCCUGUGGCUGGUCUUGCCUUUGUAGAAGGCGCGGGUC |  |  | 105 nM | 111 nM |
| GGUUGUUAUGACAGCGAGUGUUAGAGAAGGUACAUGAGGAUCACCCAUGUACGUGAUCUUGCGAGUAAGGAUAUCUGUUAUUCA |  |  | 5.65 nM | 5.83 nM |
| GUAAACGAUCAGGAUAUAUCAAAUAAUAGCUUGAUAGAAGGGAUCACAUGAGGAUCACCCAUGUGAUCUUCUUU |  |  | 13.6 nM | 14.8 nM |
| GUAAAUCAUGUAGGAUAUGCAUGGCGAAGCUACGCAGAAGGACAUGAGGAUCACCCAUGUUCUGGCUACCGGAUACGGUGGCAA |  |  | 21.1 nM | 87.6 nM |

| Sequence | apparent Kd [1] | apparent Kd [2] | apparent Kd [3] | apparent Kd [4] |
| --- | --- | --- | --- | --- |
| GUAACGCUUGACAUGAGGAUCACCCAUGUUAGAUUGUUAUGUCAGGAUAUAGUCUAGAAACUAGACUAGAAGGGAUAUGUUACU | 69.6 nM | 29.4 nM |  |  |
| GUAACUCAUGUAGGAUAUGCAUGGCGAAGCUACGCAGAAGGACAUGAGGAUCACCCAUGUUCUAGCGUCUGAGUACAGAUGCAA |  |  | 60.2 nM | 436 nM |
| GUAAGCUCGUGAGGAUAUACAACACUGCUUCGGCAGUGUAUUAAGAUCACAUGAGGAUCACCCAUGUAGAAGGCACGAGCUGAU |  |  | 13.8 nM | 245 nM |
| GUAAUACAUGAGGAUCACCCAUGUCAAUGUAGUCGAGGAUAUGGGUAGCUAUGAGGCUUACUAGAAGGCGACGAGC | 210 nM | 39.3 nM |  |  |
| GUAAUUUAUAGAGGAUAUUGACAUGAGGAUCACCCAUGUAUUUGGGAGUGUUCACUGAAUUCUUACGAGAAGGCUAUAAAAUAC |  |  | 307 nM | 213 nM |
| GUACGCUCAGGAUAUCAAGGGCUGUACAUGAGGAUCACCCAUGUUAUCUUGGUGUCAGCGUGAGAAGGGAGGGAAA |  |  | 26 nM | 32.7 nM |
| GUACGGGAGGAGAAGGGCUAGGAGGUCCAGCUUAUGUGUGUUGCAACAUGAGGAUCACCCAUGUAGCAGGAUAUCCUCUGUACA |  |  | 46.3 nM | 332 nM |
| GUACGUGGACAGAAGGCGACAUGAGGAUCACCCAUGUUGGCUCGGGUACGAGCGAUCCGCGUGAUUGAGGAUAUGUCUGCGGGC |  |  | 20 nM | 80.8 nM |
| GUACGUGGACAGAAGGUGACAUGAGGAUCACCCAUGUUAGUUGAGGUAUCAGCGAUCUGCGUGAUUGAGGAUAUGUCUGCGGGC |  |  | 11.9 nM | 11.7 nM |
| GUACUGAAGCUUUGCUUUAGUCGUACAUGAGGAUCACCCAUGUAGGAUAUGGUAGGCAUUGCUUACUAGAAGGAUAGAGUGAUC |  |  | 85 nM | 54.9 nM |
| GUACUGUAGUGAGGAUAUACGAGUACGAUAGUACGGCGAUCCAUAUAUACAUGAGGAUCACCCAUGUAGAAGGCACUUCAGUAC |  |  | 8.66 nM | 109 nM |
| GUAGAGUAAGGAUAUACUGAAUAGGAUAGAAUGGUUAGAAAGUAGAAGGUACAUGAGGAUCACCCAUGUAAUGU |  |  | 20.3 nM | 19.7 nM |
| GUAGAGUCAGGAUAUACAGAAAGUGGCUGGAAAACAGUGGCACAUGAGGAUCACCCAUGUAGAAGGGACUCUAC |  |  | 89.4 nM | 215 nM |
| GUAGCACAUGAUUUACAUGAGGAUCACCCAUGUAACAUGGGUAAGGAUAUUGAUGUGAAGUUAAUCAAGAAGGUACUAUGCUAC | 9.65 nM | 6.35 nM |  |  |
| GUAGCAUACCGAGGAUAUUCCCGGAAACGGAAAACAUGAGGAUCACCCAUGUGGCGAAAGCCUUGGGAGAAGGCGGAAUGCUAC | 25.4 nM | 19.4 nM |  |  |
| GUAGCAUAGACAGGAUAUCUAUACCCGAAAGGGACAUGAGGAUCACCCAUGUUGCGAAAGCGGUGGGAGAAGGGUCUAUGCUAC | 25.4 nM | 6.04 nM |  |  |
| GUAGCCGACCAGAAGGGUGACAUGAGGAUCACCCAUGUAGAUGUGUUCCCGCUUGGGAGCCGUCCACAGGAUAUGGUUGGUUAU | 54.1 nM | 38.3 nM |  |  |
| GUAGCUAUCGGAGGAUAUCCUUAGCGGAAACGCACAUGAGGAUCACCCAUGUAAAUAAAUAAUUGGGAGAAGGCCGAUAGCUAC | 107 nM | 16.8 nM |  |  |
| GUAGCUAUCGGAGGAUAUUCAUACCGGAAACGGACAUGAGGAUCACCCAUGUGGCGAAAGUCUUGGGAGAAGGCCGAUAGCUAC | 75.5 nM | 6.28 nM |  |  |
| GUAGCUAUCGGAGGAUAUUCAUACCGUAAACGGACAUGAGGAUCACCCAUGUAGCGAAAGCCUUGGGAGAAGGCCGAUAGCUAC | 942 nM | 88.8 nM |  |  |
| GUAGCUAUCGGAGGAUAUUCAUAUCGGAAACGGACAUGAGGAUCACCCAUGUGGCGAAAGCCUUGGGAGAAGGCCGAUAGCUAC | 144 nM | 9.42 nM |  |  |
